In ChEMBL document CHEMBL3352507, “Preparation and antimalarial activity of a novel class of carbohydrate-derived, fused thiochromans” (Eur J Med Chem, 2014):

Columns and labels:
Plasmodium falciparum [1] = experiment: Antimalarial activity against Plasmodium falciparum FCR3 after 48 hrs by parasite lactate dehydrogenase assay; type: functional, organism-based; conditions: FCR3, 48 h
Summary of the method: (§1)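 Parasite survival read by parasite lactate dehydrogenase (pLDH) assay. Single-concentration prescreen at […]; compounds with 0–15% survival were taken to dose–response. Ten three-fold serial dilutions in triplicate, incubated 48 h in a gassed airtight box, developed with NBT/PES. IC50 from sigmoidal curve of % survival relative to control against log concentration.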

Plasmodium falciparum [2] = experiment: Antimalarial activity against Plasmodium falciparum 3D7 after 48 hrs by parasite lactate dehydrogenase assay; type: functional, organism-based; conditions: 3D7, 48 h; summary of the method: as §1
[3] = Cytotoxicity against human WI38 cells after 48 hrs by SRB assay; type: cell-based; conditions: WI-38, 48 h
Summary of the method: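 WI-38 human fetal lung fibroblasts (passages 21–50) in EMEM with 10% FBS, 2 mM L-glutamine and gentamicin, at 37 °C and 5% CO2. Seeded at 10 000 cells/well, grown 24 h, then given compound in DMSO diluted in medium to 5 concentrations for 48 h. Cells were fixed with cold 50% TCA and stained with SRB, and dye was read at 540 nm. IC50 by non-linear regression against untreated controls.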

[4] = Cytotoxicity against human WI38 cells assessed as cell viability at 100 uM after 48 hrs by SRB assay; type: cell-based, WI-38; conditions: read-out: Activity
Summary of the method: (§2)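 WI-38 fibroblasts (passages 21–50) were seeded at 10 000 cells/well for 24 h, then exposed for 48 h to compound dissolved in DMSO and diluted in medium. Viable cells were fixed with cold 50% trichloroacetic acid and stained with sulforhodamine B. Bound dye was extracted with 10 mM Tris base and read at 540 nm. Viability relative to drug-free cells.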

[5] = Cytotoxicity against human WI38 cells assessed as cell viability at 0.1 uM after 48 hrs by SRB assay; type: cell-based, WI-38; conditions: read-out: Activity; summary of the method: as §2
[6] = Cytotoxicity against human WI38 cells assessed as cell viability at 0.01 uM after 48 hrs by SRB assay; type: cell-based, WI-38; conditions: read-out: Activity; summary of the method: as §2
[7] = Cytotoxicity against human WI38 cells assessed as cell viability at 10 uM after 48 hrs by SRB assay; type: cell-based, WI-38; conditions: read-out: Activity; summary of the method: as §2
[8] = Cytotoxicity against human WI38 cells assessed as cell viability at 1 uM after 48 hrs by SRB assay; type: cell-based, WI-38; conditions: read-out: Activity; summary of the method: as §2

Structure (SMILES)	IC50 (Plasmodium falciparum [1]) [µM]	IC50 (Plasmodium falciparum [2]) [µM]	IC50 [3] [µM]	viability at 48 h, 100 µM [4] [%]	viability at 48 h, 0.1 µM [5] [%]	viability at 48 h, 0.01 µM [6] [%]	viability at 48 h, 10 µM [7] [%]	viability at 48 h, 1 µM [8] [%]
CC(C)(C)c1ccc2c(c1)[C@H]1O[C@H](COCc3ccccc3)[C@@H](OCc3ccccc3)[C@H](OCc3ccccc3)[C@H]1CS2	> 100	> 100	–	–	–	–	–	–
c1ccc(COC[C@H]2O[C@@H]3c4c(ccc5ccccc45)SC[C@@H]3[C@@H](OCc3ccccc3)[C@@H]2OCc2ccccc2)cc1	7.11	> 100	> 100	–	–	–	–	–
CC(=O)OC[C@H]1O[C@@H]2c3cc(C(C)(C)C)ccc3SC[C@@H]2[C@@H](OC(C)=O)[C@@H]1OC(C)=O	> 100	> 100	–	–	–	–	–	–
CC(C)(C)c1ccc2c(c1)[C@H]1O[C@H](CO)[C@@H](O)[C@H](O)[C@H]1CS2	> 100	> 100	–	–	–	–	–	–
[O-][S@@+]1C[C@@H]2[C@@H](OCc3ccccc3)[C@H](OCc3ccccc3)[C@@H](COCc3ccccc3)O[C@@H]2c2ccccc21	10.3	> 100	> 100	–	–	–	–	–
Cc1cccc2c1[S@@+]([O-])C[C@@H]1[C@@H](OCc3ccccc3)[C@H](OCc3ccccc3)[C@@H](COCc3ccccc3)O[C@H]21	2.76	4.13	> 100	67.1	99.5	102	84.7	99.2
[O-][S@@+]1C[C@@H]2[C@@H](OCc3ccccc3)[C@H](OCc3ccccc3)[C@@H](COCc3ccccc3)O[C@@H]2c2c1ccc1ccccc21	0.52	3.55	> 100	89	92.5	96	93.7	96
[O-][S@+]1C[C@@H]2[C@@H](OCc3ccccc3)[C@H](OCc3ccccc3)[C@@H](COCc3ccccc3)O[C@@H]2c2ccccc21	> 100	> 100	–	–	–	–	–	–
Cc1ccc2c(c1)[C@H]1O[C@H](COCc3ccccc3)[C@@H](OCc3ccccc3)[C@H](OCc3ccccc3)[C@H]1C[S@@+]2[O-]	2.91	2.57	> 100	70.3	101	101	92.6	100
COc1ccc2c(c1)[C@H]1O[C@H](COCc3ccccc3)[C@@H](OCc3ccccc3)[C@H](OCc3ccccc3)[C@H]1C[S@@+]2[O-]	2.07	2.21	8.76	27.2	98	97.4	55.4	97.2
CC(C)(C)c1ccc2c(c1)[C@H]1O[C@H](COCc3ccccc3)[C@@H](OCc3ccccc3)[C@H](OCc3ccccc3)[C@H]1C[S@@+]2[O-]	0.33	1.33	> 100	60.2	98.8	100	86.9	97.1
Cc1cccc2c1[S@+]([O-])C[C@@H]1[C@@H](OCc3ccccc3)[C@H](OCc3ccccc3)[C@@H](COCc3ccccc3)O[C@H]21	4.34	6.29	> 100	52.5	99.3	101	88.2	95.5
[O-][S@+]1C[C@@H]2[C@@H](OCc3ccccc3)[C@H](OCc3ccccc3)[C@@H](COCc3ccccc3)O[C@@H]2c2c1ccc1ccccc21	2.17	2.55	> 100	79.4	98.5	101	94.5	96.7
O=S1(=O)C[C@@H]2[C@@H](OCc3ccccc3)[C@H](OCc3ccccc3)[C@@H](COCc3ccccc3)O[C@@H]2c2ccccc21	3.95	> 100	> 100	67.8	97	97.8	92.4	97
Cc1ccc2c(c1)[C@H]1O[C@H](COCc3ccccc3)[C@@H](OCc3ccccc3)[C@H](OCc3ccccc3)[C@H]1CS2(=O)=O	1.93	2.32	> 100	68.5	95.7	99.5	91.7	94.6
COc1ccc2c(c1)[C@H]1O[C@H](COCc3ccccc3)[C@@H](OCc3ccccc3)[C@H](OCc3ccccc3)[C@H]1CS2(=O)=O	1.7	1.8	> 100	–	–	–	–	–
CC(C)(C)c1ccc2c(c1)[C@H]1O[C@H](COCc3ccccc3)[C@@H](OCc3ccccc3)[C@H](OCc3ccccc3)[C@H]1CS2(=O)=O	0.28	0.39	> 100	71.7	96.3	96.7	91	92.7
Cc1cccc2c1S(=O)(=O)C[C@@H]1[C@@H](OCc3ccccc3)[C@H](OCc3ccccc3)[C@@H](COCc3ccccc3)O[C@H]21	1.62	2.34	> 100	–	–	–	–	–
O=S1(=O)C[C@@H]2[C@@H](OCc3ccccc3)[C@H](OCc3ccccc3)[C@@H](COCc3ccccc3)O[C@@H]2c2c1ccc1ccccc21	3.83	2.09	> 100	–	–	–	–	–
CC(=O)OC[C@H]1O[C@@H]2c3cc(C(C)(C)C)ccc3S(=O)(=O)C[C@@H]2[C@@H](OC(C)=O)[C@@H]1OC(C)=O	> 100	> 100	–	–	–	–	–	–
CC(C)(C)c1ccc2c(c1)[C@H]1O[C@H](CO)[C@@H](O)[C@H](O)[C@H]1CS2(=O)=O	> 100	> 100	–	–	–	–	–	–
O=S1(=O)C[C@@H]2[C@@H](OCc3ccccc3)[C@H](OCc3ccccc3)[C@@H](COCc3ccccc3)O[C@H]2c2ccccc21	3.21	4.14	> 100	–	–	–	–	–
Cc1ccc2c(c1)[C@@H]1O[C@H](COCc3ccccc3)[C@@H](OCc3ccccc3)[C@H](OCc3ccccc3)[C@H]1CS2(=O)=O	1.69	2.34	> 100	–	–	–	–	–
COc1ccc2c(c1)[C@@H]1O[C@H](COCc3ccccc3)[C@@H](OCc3ccccc3)[C@H](OCc3ccccc3)[C@H]1CS2(=O)=O	1.95	2.5	> 100	–	–	–	–	–
CC(C)(C)c1ccc2c(c1)[C@@H]1O[C@H](COCc3ccccc3)[C@@H](OCc3ccccc3)[C@H](OCc3ccccc3)[C@H]1CS2(=O)=O	0.7	> 100	> 100	–	–	–	–	–
Cc1cccc2c1S(=O)(=O)C[C@@H]1[C@@H](OCc3ccccc3)[C@H](OCc3ccccc3)[C@@H](COCc3ccccc3)O[C@@H]21	2.14	3.4	> 100	–	–	–	–	–
O=S1(=O)C[C@@H]2[C@@H](OCc3ccccc3)[C@H](OCc3ccccc3)[C@@H](COCc3ccccc3)O[C@H]2c2c1ccc1ccccc21	> 100	> 100	–	–	–	–	–	–
